Assay results from different studies.
Compare with care: the assays were run in different laboratories.
Cell line: A-375
Read-out: cell growth or viability

COc1cc(Nc2nccc(-c3cnn4nc(OC)ccc34)n2)cc(C(F)(F)F)c1  IC50 (ATP luminescence): 97 nM
COc1cc(C(=O)c2csc(-c3ccccc3)n2)cc(OC)c1OC  IC50 (SRB; 96 h): 28 nM
CNc1nc2ccccc2n2c(-c3cccc(OC)c3)cnc12  IC50 (neutral red; 96 h): 230 nM
O=C(O)c1cc(O)c(O)c(O)c1  IC50 (MTT): 18700 nM
Cn1nccc1Nc1nccc(-c2ccn([C@H](CO)c3ccc(Cl)c(F)c3)c(=O)c2)n1  IC50 (resazurin; 96 h): 130 nM
CC(=O)c1ccc(N=Nc2c(C(=O)O)cc(O)c(O)c2O)cc1  IC50 (MTT): 12900 nM
CNC(=O)c1cc(Oc2ccc(NC(=O)Nc3ccc(Cl)c(C(F)(F)F)c3)cc2)ccn1  EC50: 4000 nM
Cn1nccc1Nc1nccc(-c2cc3c(s2)C(C)(C)N(CCN2CCOCC2)C3=O)n1  IC50 (resazurin; 96 h): 350 nM
CN(C)CCOc1ccc(-c2nc(-c3ccncc3)c(-c3ccc4c(c3)CC/C4=N\O)[nH]2)cc1  EC50: 30 nM
O=C(O)/C=C/c1ccc(O)c(O)c1  IC50 (MTT): 4800 nM
CC(C)C[C@H](NC(=O)[C@H](Cc1ccccc1)NC(=O)c1cnccn1)B(O)O  IC50 (ATP luminescence): 11 nM
